# According to ChEMBL document CHEMBL1125259, “Lipophilic glycosyl phosphotriester derivatives of AZT: synthesis, NMR transmembrane transport study, and antiviral activity” (1991):
# Experiments:
# Format in all cases: functional
# CCRF-CEM [1] = assay: Concentration that reduced by 50% the HIV induced CPE (cytopathic effect) on day 11.; conditions: Homo sapiens, 264 h, read-out: ED50 (the source's name)
# How it was run: (§1)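 CEM-C113 cells (1×10^5 cells/mL) were infected with HIV-1 LAV-Bru or mock-infected, with compound dilutions in triplicate, for at least 7 days. Medium with or without drug was renewed every 3–4 days for longer runs. MTT absorbance was read at 540 nm. CD50 = 50% reduction of mock-infected absorbance; ED50 = dose giving 50% protection from CPE. Values are averages of at least two experiments.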
# CCRF-CEM [2] = assay: Concentration that reduced by 50% the HIV induced CPE (cytopathic effect) on day 7.; conditions: Homo sapiens, 168 h, read-out: ED50 (the source's name); how it was run: as §1
# CCRF-CEM [3] = assay: Concentration required to reduce the viability of uninfected cells (CEM-CL13) by 50% on day 19.; conditions: Homo sapiens, 456 h, read-out: CD50 (the source's name); how it was run: as §1
# CCRF-CEM [4] = assay: Concentration required to reduce the viability of uninfected cells (CEM-CL13) by 50% on day 7.; conditions: Homo sapiens, 168 h, read-out: CD50 (the source's name); how it was run: as §1
# [5] = biological target: Human immunodeficiency virus type 1 reverse transcriptase (Human immunodeficiency virus 1) (UniProt Q72547); assay: Compound ability to inhibit the production of HIV reverse transcriptase (RT) in culture supernatant of monocytic U937 on at 14 days at a concentration 1 uM
# How it was run: (§2)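 HIV-1-infected monocytic U937 cultures were kept up to 14 days with compound. Supernatant RT activity was measured as for CEM-C113, as [³H] cpm/50 µL. % inhibition = 100 − 100 × (cpm of treated samples / cpm of control virus).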
# [6] = biological target: Human immunodeficiency virus type 1 reverse transcriptase (Human immunodeficiency virus 1) (UniProt Q72547); assay: Compound ability to inhibit the production of HIV reverse transcriptase (RT) in culture supernatant of monocytic U937 on at 7 days at a concentration 1 uM; how it was run: as §2
# [7] = biological target: Human immunodeficiency virus type 1 reverse transcriptase (Human immunodeficiency virus 1) (UniProt Q72547); assay: Compound ability to inhibit the production of HIV reverse transcriptase (RT) in preinfected PBL (peripheral blood lymphocytes) at 10 days at a concentration 1 uM
# How it was run: (§3)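 PBL were infected with HIV-1 for 1 h at 37 °C, washed twice, and resuspended in complete medium with 10% interleukin-2 and anti-human α-interferon (1000 units/mL). Cells were plated at 1×10^6 cells/well with or without compound. At each time point, 50 µL supernatant was taken for RT assay ([³H]dTTP incorporation, cpm).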
# [8] = biological target: Human immunodeficiency virus type 1 reverse transcriptase (Human immunodeficiency virus 1) (UniProt Q72547); assay: Compound ability to inhibit the production of HIV reverse transcriptase (RT) in preinfected PBL (peripheral blood lymphocytes) at 10 days at a concentration 5 uM; how it was run: as §3
# [9] = biological target: Human immunodeficiency virus type 1 reverse transcriptase (Human immunodeficiency virus 1) (UniProt Q72547); assay: Compound ability to inhibit the production of HIV reverse transcriptase (RT) in preinfected PBL (peripheral blood lymphocytes) at 14 days at a concentration 1 uM; how it was run: as §3
# [10] = biological target: Human immunodeficiency virus type 1 reverse transcriptase (Human immunodeficiency virus 1) (UniProt Q72547); assay: Compound ability to inhibit the production of HIV reverse transcriptase (RT) in preinfected PBL (peripheral blood lymphocytes) at 21 days at a concentration 5 uM; how it was run: as §3
# [11] = biological target: Human immunodeficiency virus type 1 reverse transcriptase (Human immunodeficiency virus 1) (UniProt Q72547); assay: Compound ability to inhibit the production of HIV reverse transcriptase (RT) in preinfected PBL (peripheral blood lymphocytes) at 7 days at a concentration 1 uM; how it was run: as §3
# [12] = biological target: Human immunodeficiency virus type 1 reverse transcriptase (Human immunodeficiency virus 1) (UniProt Q72547); assay: Compound ability to inhibit the production of HIV reverse transcriptase (RT) in preinfected PBL (peripheral blood lymphocytes) at 7 days at a concentration 5 uM; how it was run: as §3
# [13] = biological target: Human immunodeficiency virus type 1 reverse transcriptase (Human immunodeficiency virus 1) (UniProt Q72547); assay: Compounds were evaluated for anti-RT activity at 0 days of culture
# How it was run: (§4)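 HIV-1 (12 500 CCID50) was preincubated with compound at 25 µM final for 60 min at 37 °C, pelleted by ultracentrifugation and resuspended. RT was measured at once with poly(rA)-oligo(dT) and ³H-dTTP (1 h, 37 °C, cpm). Treated virus was then put on CEM-C113 cells for 60 min and replaced with compound-free medium. Supernatant RT was read at days 7 and 9.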
# [14] = biological target: Human immunodeficiency virus type 1 reverse transcriptase (Human immunodeficiency virus 1) (UniProt Q72547); assay: Compound ability to inhibit the production of HIV reverse transcriptase (RT) in culture supernatant of monocytic U937 on at 11 days at a concentration 1 uM; how it was run: as §2
# [15] = biological target: Human immunodeficiency virus type 1 reverse transcriptase (Human immunodeficiency virus 1) (UniProt Q72547); assay: Compound ability to inhibit the production of HIV reverse transcriptase (RT) in culture supernatant of CEM-CL13 on at 15 days at a concentration 0.2 uM
# How it was run: (§5)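 CEM-C113 cells in RPMI 1640 with 5% heat-inactivated FCS and polybrene (2 µg/mL) were plated at 1×10^5 cells/mL with compound in PBS, in triplicate, and infected with HIV-1 LAV-Bru. From day 7, every 3–4 days, fresh medium with or without drug was added and 50 µL supernatant was taken for RT microassay. The RT microassay used poly(rA)-oligo(dT) and (methyl-³H)dTTP for 1 h at 37 °C, with TCA precipitation, read as cpm/50 µL.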
# [16] = biological target: Human immunodeficiency virus type 1 reverse transcriptase (Human immunodeficiency virus 1) (UniProt Q72547); assay: Compound ability to inhibit the production of HIV reverse transcriptase (RT) in culture supernatant of CEM-CL13 on at 26 days at a concentration 0.2 uM; how it was run: as §5
# [17] = biological target: Human immunodeficiency virus type 1 reverse transcriptase (Human immunodeficiency virus 1) (UniProt Q72547); assay: Compounds were evaluated for anti-RT activity at 7 days of culture; how it was run: as §4
# [18] = biological target: Human immunodeficiency virus type 1 reverse transcriptase (Human immunodeficiency virus 1) (UniProt Q72547); assay: Compounds were evaluated for anti-RT activity by MTT dose and % cell / viability was reported at 13 days of culture
# [19] = biological target: Human immunodeficiency virus type 1 reverse transcriptase (Human immunodeficiency virus 1) (UniProt Q72547); assay: Compounds were evaluated for anti-RT activity by MTT dose and % cell / viability was reported at 7 days of culture
# How it was run: (§6)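 HIV-1 was preincubated with compound at 25 µM for 60 min at 37 °C, pelleted, and added to CEM-C113 cells (1×10^5 cells/mL) for 60 min at 37 °C. Medium was then replaced without compound. At days 7 and 9, viability was read by MTT assay on 100 µL of cell suspension.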
# [20] = biological target: Human immunodeficiency virus type 1 reverse transcriptase (Human immunodeficiency virus 1) (UniProt Q72547); assay: Compounds were evaluated for anti-RT activity by MTT dose and % cell / viability was reported at 9 days of culture; how it was run: as §6
# [21] = biological target: Human immunodeficiency virus type 1 reverse transcriptase (Human immunodeficiency virus 1) (UniProt Q72547); assay: Percent inhibition evaluated for anti-RT activity at 0 days of culture; design: concentration or dose not given beside the values; conditions: concentration not given here; how it was run: as §4
# [22] = biological target: Human immunodeficiency virus type 1 reverse transcriptase (Human immunodeficiency virus 1) (UniProt Q72547); assay: Percent inhibition evaluated for anti-RT activity at 7 days of culture; design: concentration or dose not given beside the values; conditions: concentration not given here; how it was run: as §4
# [23] = biological target: Human immunodeficiency virus type 1 reverse transcriptase (Human immunodeficiency virus 1) (UniProt Q72547); assay: Percent inhibition evaluated for anti-RT activity at 9 days of culture; design: concentration or dose not given beside the values; conditions: concentration not given here; how it was run: as §4
# [24] = biological target: Human immunodeficiency virus type 1 reverse transcriptase (Human immunodeficiency virus 1) (UniProt Q72547); assay: Percent inhibition measured as the production of HIV reverse transcriptase (RT) in culture supernatant of monocytic U937 on at 11 days at a concentration 1 uM
# How it was run: (§7)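 U937 cells in RPMI 1640 with 5% heat-inactivated FCS, penicillin, streptomycin and polybrene (2 μg/mL), 37 °C, 5% CO2. Infected with HIV-1 LAV-Bru; compounds diluted in PBS. 50 μL supernatant aliquots were assayed for RT: 1 h, 37 °C, pH 7.8, Mg2+, poly(rA)-oligo(dT), [3H]dTTP, TCA-pyrophosphate stop, filter counting. % inhibition = 100 − 100 × (treated cpm / virus-control cpm).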
# [25] = biological target: Human immunodeficiency virus type 1 reverse transcriptase (Human immunodeficiency virus 1) (UniProt Q72547); assay: Percent inhibition measured as the production of HIV reverse transcriptase (RT) in culture supernatant of monocytic U937 on at 7 days at a concentration 1 uM; how it was run: as §7
# [26] = biological target: Human immunodeficiency virus type 1 reverse transcriptase (Human immunodeficiency virus 1) (UniProt Q72547); assay: Compounds were evaluated for anti-RT activity by MTT dose and %protection was reported at 13 days of culture
# [27] = biological target: Human immunodeficiency virus type 1 reverse transcriptase (Human immunodeficiency virus 1) (UniProt Q72547); assay: Compounds were evaluated for anti-RT activity by MTT dose and %protection was reported at 9 days of culture; how it was run: as §6
SMILES,EC50 (CCRF-CEM [1]) [µM],EC50 (CCRF-CEM [2]) [µM],CC50 (CCRF-CEM [3]) [µM],CC50 (CCRF-CEM [4]) [µM],Activity (c.p.m. 50ul-1) [5],Activity (c.p.m. 50ul-1) [6],Activity (c.p.m. 50ul-1) [7],Activity (c.p.m. 50ul-1) [8],Activity (c.p.m. 50ul-1) [9],Activity (c.p.m. 50ul-1) [10],Activity (c.p.m. 50ul-1) [11],Activity (c.p.m. 50ul-1) [12],Activity (c.p.m. 50ul-1) [13],Activity (c.p.m. 50ul-1) [14],Activity (c.p.m. 50ul-1) [15],Activity (c.p.m. 50ul-1) [16],Activity (c.p.m. 50ul-1) [17],Cell viability [18] [%],Cell viability [19] [%],Cell viability [20] [%],further results
Cc1cn([C@H]2C[C@H](N=[N+]=[N-])[C@@H](COP(=O)(O)OC[C@H]3OC(O)[C@@H](O)[C@@H](O)[C@@H]3O)O2)c(=O)[nH]c1=O (stereo partly specified),0.2,0.13,24,27,22500,425000,3130,936,46100,19500,943,967,25000,137000,1700,85000,24000,18,54,36,inhibition [21]: 0%; inhibition [22]: 62%; inhibition [23]: 0%; inhibition [24]: 5%; inhibition [25]: 0%; Protection [26]: 3%; Protection [27]: 22%
CCCCCCCCCCCCCCCCOP(=O)(OC[C@H]1OC(O)[C@@H](O)[C@@H](O)[C@@H]1O)OC[C@H]1OC(n2cc(C)c(=O)[nH]c2=O)C[C@@H]1N=[N+]=[N-] (stereo partly specified),0.3,0.14,2.5,2.6,35000,122000,71500,28000,114000,22400,9320,3140,17000,225000,1700,73000,18000,25,77,32,inhibition [21]: 30%; inhibition [22]: 71%; inhibition [23]: 68%; inhibition [24]: 0%; inhibition [25]: 51%; Protection [26]: 10%; Protection [27]: 18%
CCCCCCCCCCCCCCCCOP(=O)(OC[C@H]1OC(O)[C@H](O)[C@@H](O)[C@@H]1O)OC[C@H]1OC(n2cc(C)c(=O)[nH]c2=O)C[C@@H]1N=[N+]=[N-] (stereo partly specified),0.18,0.18,3.2,11,4000,66000,26300,36400,144000,150000,3490,8210,16000,68000,1600,64000,8000,39,85,62,inhibition [21]: 9%; inhibition [22]: 87%; inhibition [23]: 58%; inhibition [24]: 53%; inhibition [25]: 73%; Protection [26]: 28%; Protection [27]: 52%
